From PMC6381215 (Pharmacology Research & Perspectives, 2019)
One block for each molecule: values may come before it.

How the values were obtained:
[1] = target: NMDA receptor (ion-channel / PCP site), rat forebrain membranes; experiment: enhancement of [3H]MK-[…]) binding; conditions: 5 mM Tris-HCl pH 7.4, 25 °C, 20 h
[2] = test system: Na+ channel (site 2); experiment: radioligand competition; conditions: read-out: IC50 (M) ^a
Outline: (§1)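 Outsourced radioligand competition binding panel of receptors, transporters and ion channels. Primary screen used a single 10 μmol L−1 concentration of test compound to give % inhibition of control specific binding. […] IC50 and Hill coefficient were obtained by non-linear regression.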

[3] = test system: Sigma (1 and 2); experiment: radioligand competition; conditions: read-out: IC50 (M) ^a; non-selective sigma 1 and 2
Outline: as §1

[4] = test system: Ca2+ channel (L, verapamil site); experiment: radioligand competition; conditions: read-out: IC50 (M) ^a
Outline: as §1

EC50 ([1]; co-agonist (glycine) site, no added glutamate): 1050 ± 500 nM
SMILES: NCC(=O)O [glycine]

EC50 ([1]; agonist (glutamate) site, no added glycine): 200 ± 10 nM
SMILES: N[C@@H](CCC(=O)O)C(=O)O [L-glutamate]

IC50 [2]: 3.9e-06 M
IC50 [3]: 2.2e-06 M
IC50 [4]: 2.2e-06 M
SMILES: COc1cccc(N(C)C(=N)Nc2cc(SC)ccc2Cl)c1 [GMOM, N‐(2‐chloro‐5‐thiomethylphenyl)‐N′‐(3‐methoxyphenyl)‐N′‐methylguanidine]
